Seven compounds from ChEMBL document CHEMBL1131235, “(R)-(+)-2-[[[3-(Morpholinomethyl)-2H-chromen-8-yl]oxy]methyl] morpholine methanesulfonate: a new selective rat 5-hydroxytryptamine1B receptor antagonist” (J Med Chem, 1998) can be followed below.

Assay [1] has as its target 5-hydroxytryptamine receptor 1B (Rattus norvegicus, UniProt P28564). The assay is described as follows: Binding affinity against 5-hydroxytryptamine 1B receptor in membranes of Rat cerebral cortex. Format: tissue-based. The method in brief: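 Rat cerebral cortical membranes labelled with [125I]iodocyanopindolol in the presence of 60 μM isoproterenol to block β-adrenoceptor binding. Nonspecific binding was defined with 10 μM 5-HT.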

For assay [2], the system named is Rattus norvegicus. Kind of assay: Effect on the wet dog shake response(WDS) in rats after 8 determinations at a dose of 1 mg/kg, sc pretreated with saline. Particulars: route subcutaneous.
For assay [3], the system named is Rattus norvegicus. Kind of assay: Effect on the wet dog shake response(WDS) in rats after 8 determinations at a dose of 1 mg/kg, sc pretreated with 200 mg/kg ip of pCPA.

Chain of 5-hydroxytryptamine receptor 1B (P28564 whole entry): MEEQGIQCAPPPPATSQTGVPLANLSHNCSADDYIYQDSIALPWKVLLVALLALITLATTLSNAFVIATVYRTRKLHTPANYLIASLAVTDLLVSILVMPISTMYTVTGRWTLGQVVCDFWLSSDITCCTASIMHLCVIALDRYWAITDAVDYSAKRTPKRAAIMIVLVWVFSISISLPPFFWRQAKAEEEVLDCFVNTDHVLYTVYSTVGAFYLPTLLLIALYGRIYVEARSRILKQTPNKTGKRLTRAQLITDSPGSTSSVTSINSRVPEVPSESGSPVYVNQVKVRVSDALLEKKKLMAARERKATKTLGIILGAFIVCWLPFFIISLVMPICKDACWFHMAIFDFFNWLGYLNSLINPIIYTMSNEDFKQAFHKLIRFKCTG

As a reminder, the Ki is the equilibrium dissociation constant of an inhibitor or competing ligand from its target. High values mean a looser hold on the target, low ones a stronger hold on the target. Compound `C1=C(CN2CCOCC2)COc2c1cccc2OCC1CNCCO1` (racemic) yielded a Ki in assay [1] of 60 nM. On the same count and under the same terms, in the case of `O=C(C1=Cc2cccc(OCC3CNCCO3)c2OC1)N1CCOCC1` (stereo not drawn) it was 240 nM.

In the case of `N#CC1=Cc2cccc(OCC3CNCCO3)c2OC1` (racemic), the Ki in assay [1] amounted to 250 nM. On the same count and under the same terms, in the case of `CN1CCOC(COc2cccc3c2OCC(C#N)=C3)C1` (racemic) it was 3600 nM; in that of `N#CC1=Cc2cccc(OCC3CNCCO3)c2CC1` (racemic), 445 nM.

As for `c1ccc2nc(N3CCNCC3)ccc2c1` [QUIPAZINE], the “No. of WDS/60 min” value in the assay on Rattus norvegicus [2] is on record as 36; in the assay on Rattus norvegicus [3], 30.

Regarding `N#CC1=Cc2cccc(OCC3CCCNC3)c2OC1` (racemic), in assay [1], the Ki worked out at 1400 nM.
